ChEMBL document CHEMBL3046081, “Phytotoxic effect, uptake, and transformation of biochanin A in selected weed species” (J Agric Food Chem, 2012)

Columns and labels:
Conditions in all cases: 336 h
[1] = tested on: Shoot; assay: Drug metabolism in Geranium molle shoot assessed as transformation to genistein at 400 uM after 14 days measured per gm of dry weight by LC-MS analysis; type: ADME
In short: (§1)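 Pregerminated seeds, 14 per container, transplanted onto 0.5% agar medium containing biochanin A. Grown at 24 ± 1 °C under a 16 h light/8 h dark photoperiod and harvested 14 days after transplanting. Roots and shoots collected separately, blotted, washed twice, then freeze-dried. Tissue extracted by ASE at 40 °C and analysed by LC-ESI-MS against commercial standards. Two replicates per treatment.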

[2] = tested on: Root; assay: Drug metabolism in Silene noctiflora root assessed as transformation to pratensein at 400 uM after 14 days measured per gm of dry weight by LC-MS analysis; type: ADME; in short: as §1
[3] = tested on: Shoot; assay: Drug metabolism in Geranium molle shoot assessed as transformation to p-coumaric acid at 400 uM after 14 days measured per gm of dry weight by LC-MS analysis; type: ADME; in short: as §1
[4] = tested on: Root; assay: Drug uptake in Echinochloa crus-galli (barnyard grass) root at 400 uM after 14 days measured per gm of dry weight by LC-MS analysis; type: ADME
In short: (§2)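 Pregerminated seeds (14 per container) were grown on 20 mL 0.5% agar medium containing biochanin A, at 24 ± 1 °C with a 16 h light/8 h dark cycle. There were two replicates per treatment: 14 containers for S. noctiflora, 9 for G. molle and E. crus-galli. At 14 days, roots and shoots were harvested separately, washed, blotted and freeze-dried. Extraction was ASE at 40 °C, 1600 psi, 3 cycles. Analysis was LC-ESI-MS SIM against standards.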

[5] = tested on: Geranium molle; assay: Phytotoxicity against Geranium molle assessed as root growth inhibition after 2 weeks by agar medium bioassay; type: functional, organism-based
In short: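 Agar bioassay with eight biochanin A doses (0–400 µM). Seeds were pregerminated 48 h at room temperature, then 10 seedlings (1–2 mm radicle) were placed per Petri dish. Plants grew 2 weeks at 24 ± 1 °C under a 16 h light/8 h dark cycle. Root length was measured, and EC values were taken from a four-parameter log-logistic nonlinear regression fit.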

[6] = tested on: Shoot; assay: Drug metabolism in Echinochloa crus-galli (barnyard grass) shoot assessed as transformation to pratensein at 400 uM after 14 days measured per gm of dry weight by LC-MS analysis; type: ADME; in short: as §1
[7] = tested on: Shoot; assay: Drug metabolism in Echinochloa crus-galli (barnyard grass) shoot assessed as transformation to sissotrin at 400 uM after 14 days measured per gm of dry weight by LC-MS analysis; type: ADME; in short: as §1
[8] = tested on: Root; assay: Drug uptake in Geranium molle root at 20 uM after 14 days measured per gm of dry weight by LC-MS analysis; type: ADME; in short: as §2

Drug metabolism [1]: 0.12 µmol
Drug metabolism [2]: 0.11 µmol
Drug metabolism [3]: 0.03 µmol
Drug uptake [4]: 2.13 µmol
Drug metabolism [6]: 0.24 µmol
Drug metabolism [7]: 0 µmol
Drug uptake [8]: 9.93 µmol
SMILES: COc1ccc(-c2coc3cc(O)cc(O)c3c2=O)cc1 [BIOCHANIN]
EC25 [5]: > 400 µM
EC50 [5]: > 400 µM
